Data published in ChEMBL document CHEMBL2396592, “Discovery of Dap-3 polymyxin analogues for the treatment of multidrug-resistant Gram-negative nosocomial infections” (J Med Chem, 2013).
≈ marks a conversion by molar mass, not a printed value.

Experiments:
[1] = test system: Klebsiella pneumoniae; assay: Antibacterial activity against polymyxin-sensitive ESBL-positive Klebsiella pneumoniae clinical isolate 3700 assessed as growth inhibition by broth microdilution method; type: functional
[2] = test system: Pseudomonas aeruginosa; assay: Antibacterial activity against Pseudomonas aeruginosa 1402 assessed as growth inhibition by broth microdilution method; type: functional
Procedure, shortened: (§1)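 CLSI broth microdilution MIC against P. aeruginosa 1401 (PA01) and 1402 (UC12120), the two strains used in the mouse thigh model.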

[3] = test system: Pseudomonas aeruginosa; assay: Antibacterial activity against polymyxin-sensitive Pseudomonas aeruginosa 1401 assessed as growth inhibition by broth microdilution method; type: functional; procedure, shortened: as §1
[4] = test system: Pseudomonas aeruginosa; assay: Antibacterial activity against polymyxin-resistant Pseudomonas aeruginosa clinical isolate 1646 assessed as growth inhibition by broth microdilution method; type: functional
Procedure, shortened: (§2)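 Test strain PA-1646 is a P. aeruginosa isolate with a mutated PmrAB two-component system. The system is constitutively active, so the modified lipid A moiety is constantly expressed on the cell surface, giving a polymyxin-resistant phenotype.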

[5] = Ratio of fAUC in ICR mouse neutropenic infection model to MIC for Pseudomonas aeruginosa assessed during measurement of 1 log decrease parameter; type: functional
[6] = test system: Canis familiaris; assay: fAUC in beagle dog at 5 mg/kg, iv bid administered as bolus dose for 7 days measured at 1 to 7 days; type: ADME, organism-based, Canis lupus familiaris; set-up: dose 5 mg/kg, route intravenous; details: in vivo
[7] = test system: Acinetobacter baumannii; assay: Antibacterial activity against polymyxin-resistant Acinetobacter baumannii clinical isolate 1649 assessed as growth inhibition by broth microdilution method; type: functional
[8] = test system: Canis familiaris; assay: fAUC in beagle dog at 20 mg/kg, iv bid administered as bolus dose for 7 days measured at 1 to 7 days; type: ADME, organism-based, Canis lupus familiaris; set-up: dose 20 mg/kg, route intravenous; details: in vivo
[9] = Fraction unbound in Wistar Han rat plasma; type: ADME, cell-free
[10] = test system: Acinetobacter baumannii; assay: Bactericidal activity against polymyxin-resistant Acinetobacter baumannii clinical isolate 1649; type: functional
[11] = Cytotoxicity against human RPTEC after 24 hrs by LDH assay; type: cell-based; details: RPTEC cells, read-out: TC50
Procedure, shortened: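 Primary human renal proximal tubule epithelial cells in REGM (EGF, hydrocortisone, epinephrine, insulin, T3, transferrin, gentamycin/amphotericin-B, FBS). After 72 h of growth at 37 °C, 5% CO2, cells were exposed for 24 h to aqueous compound at 100, 67, 44, 30, 20 and 13 μM. LDH release into the supernatant was measured by kit and TC50 (μM) derived, with PMB and PMBN as controls.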

[12] = test system: Rattus norvegicus; assay: Nephrotoxicity in Wistar Han rat assessed as incidence of necrotic kidney lesions at 4 to 8 mg/kg, iv bid administered as bolus dose for 7 days measured at 1 to 7 days by microscopic analysis; type: toxicity, organism-based; set-up: route intravenous; details: in vivo
Procedure, shortened: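 Male Wistar Han IGS rats, 6–9 weeks old, received IV bolus twice daily (≥6 h apart) for 7 days at 0 (0.9% saline), 4 or 8 mg/kg/day. Necropsy was the day after the last dose. Kidneys were weighed and examined microscopically for proximal tubule epithelial degeneration/regeneration, graded minimal to severe. Incidence is given as animals with lesions over animals tested.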

[13] = Ratio of fAUC in ICR mouse neutropenic infection model to MIC for Pseudomonas aeruginosa assessed during measurement of 50% of maximal efficacy; type: functional
[14] = test system: Pseudomonas aeruginosa; assay: Antibacterial activity against polymyxin-resistant Pseudomonas aeruginosa clinical isolates assessed as growth inhibition by broth microdilution method
[15] = Ratio of fAUC in ICR mouse neutropenic infection model to MIC for Pseudomonas aeruginosa assessed during measurement of exposure index required for 80%; type: functional
[16] = Fraction unbound in beagle dog plasma; type: ADME, cell-free, Canis lupus familiaris
[17] = test system: Acinetobacter baumannii; assay: Antibacterial activity against polymyxin-sensitive Acinetobacter baumannii clinical isolate 3167 assessed as growth inhibition by broth microdilution method; type: functional
[18] = test system: Rattus norvegicus; assay: fAUC in Wistar Han rat at 4 mg/kg, iv bid administered as bolus dose for 7 days measured at 1 to 7 days; type: ADME, organism-based; set-up: dose 4 mg/kg, route intravenous; details: in vivo
[19] = test system: Canis familiaris; assay: Ratio of compound fAUC in beagle dog at 11 mg/kg, iv bid for 7 days to polymyxin B fAUC in beagle dog at 6 mg/kg, iv bid for 7 days; type: ADME, organism-based, Canis lupus familiaris; details: in vivo, 168 h
[20] = test system: Canis familiaris; assay: fAUC in beagle dog at 11 mg/kg, iv bid administered as bolus dose for 7 days measured at 1 to 7 days; type: ADME, organism-based, Canis lupus familiaris; set-up: dose 11 mg/kg, route intravenous; details: in vivo
[21] = test system: Escherichia coli; assay: Antibacterial activity against polymyxin-sensitive Escherichia coli isolate 1 assessed as growth inhibition by broth microdilution method; type: functional
[22] = test system: Rattus norvegicus; assay: fAUC in Wistar Han rat at 8 mg/kg, iv bid administered as bolus dose for 7 days measured at 1 to 7 days; type: ADME, organism-based; set-up: dose 8 mg/kg, route intravenous; details: in vivo
[23] = Ratio of fAUC in ICR mouse neutropenic infection model to MIC for Pseudomonas aeruginosa assessed during measurement of statis parameter; type: functional
[24] = test system: Mus musculus; assay: fAUC in ICR mouse neutropenic infection model at 12.5 to 75 mg/kg, sc; type: ADME, organism-based; set-up: dose 12.5-75 mg/kg, route subcutaneous; details: in vivo
Procedure, shortened: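 Infected neutropenic female ICR mice (~25 g; cyclophosphamide 150 and 100 mg/kg IP at 4 and 1 days before inoculation) received single SC doses of 12.5–75 mg/kg. Six mice per time point were sampled by cardiac puncture at eight times over 12 h, and plasma was assayed by LC-MS.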

[25] = test system: Canis familiaris; assay: Nephrotoxicity in beagle dog assessed as incidence of necrotic kidney lesions at 5 to 20 mg/kg, iv bid administered as bolus dose for 7 days measured at 1 to 7 days by microscopic analysis; type: toxicity, organism-based, Canis lupus familiaris; set-up: route intravenous; details: in vivo
Procedure, shortened: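 Male and female Beagle dogs, 5–11 kg, received IV bolus twice daily (≥6 h apart) for 7 days at 0 (0.9% saline), 5, 11 or 20 mg/kg/day. Necropsy was the day after the last dose. Kidney proximal tubules were examined microscopically for degeneration/regeneration and graded in severity. Incidence is given as animals with lesions over animals tested.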

[26] = test system: Pseudomonas aeruginosa; assay: Bactericidal activity against polymyxin-resistant Pseudomonas aeruginosa clinical isolate 1646; type: functional; procedure, shortened: as §2
[27] = Plasma protein binding in ICR mouse neutropenic infection model; type: ADME, cell-free; details: read-out: PPB (converted)

## CC(C)C[C@@H]1NC(=O)[C@@H](Cc2ccccc2)NC(=O)[C@H](CCN)NC(=O)[C@@H](NC(=O)[C@H](CN)NC(=O)[C@@H](NC(=O)[C@H](CCN)NC(=O)c2ccc(=O)n(-c3ccccc3)c2)[C@@H](C)O)CCNC(=O)[C@H]([C@@H](C)O)NC(=O)[C@H](CCN)NC(=O)[C@H](CCN)NC1=O
[1]
  MIC50: 0.5 µg/mL
  MIC90: 1 µg/mL
[2]
  MIC: 0.5 µg/mL
[3]
  MIC50: 1 µg/mL
  MIC90: 2 µg/mL
[4]
  MIC: 4 µg/mL
  MIC50: 2 µg/mL
[5]
  fAUC/MIC: 109.63
[6]
  fAUC: 20000 ng·h/mL
[7]
  MIC50: 4 µg/mL
  MIC90: 16 µg/mL
[8]
  fAUC: 114000 ng·h/mL
[9]
  fraction unbound: 0.81
[10]
  MBC: 2 µg/mL (≈ 1.6 µM)
[11]
  CC50 at 24 h: > 100 µM
[12]
  Activity: Non-toxic
[13]
  fAUC/MIC: 87.92
[14]
  MIC90: 8 µg/mL
[15]
  fAUC/MIC: 157.55
[16]
  fraction unbound: 0.58
[17]
  MIC50: 2 µg/mL
  MIC90: 2 µg/mL
[18]
  fAUC: 13000 ng·h/mL
[19]
  fAUC ratio: 1.5
[20]
  fAUC: 64000 ng·h/mL
[21]
  MIC50: 1 µg/mL
  MIC90: 2 µg/mL
[22]
  fAUC: 29000 ng·h/mL
[23]
  fAUC/MIC: 85.26
[24]
  fAUC: 7200 ng·h/mL
[25]
  Activity: Toxic
[26]
  MBC: 8 µg/mL (≈ 6.42 µM)
[27]
  fraction unbound: 0.54
